Assay [1] addresses T1, Retinoic acid receptor beta (Homo sapiens, UniProt P10826).
T1 sequence (P10826 whole entry): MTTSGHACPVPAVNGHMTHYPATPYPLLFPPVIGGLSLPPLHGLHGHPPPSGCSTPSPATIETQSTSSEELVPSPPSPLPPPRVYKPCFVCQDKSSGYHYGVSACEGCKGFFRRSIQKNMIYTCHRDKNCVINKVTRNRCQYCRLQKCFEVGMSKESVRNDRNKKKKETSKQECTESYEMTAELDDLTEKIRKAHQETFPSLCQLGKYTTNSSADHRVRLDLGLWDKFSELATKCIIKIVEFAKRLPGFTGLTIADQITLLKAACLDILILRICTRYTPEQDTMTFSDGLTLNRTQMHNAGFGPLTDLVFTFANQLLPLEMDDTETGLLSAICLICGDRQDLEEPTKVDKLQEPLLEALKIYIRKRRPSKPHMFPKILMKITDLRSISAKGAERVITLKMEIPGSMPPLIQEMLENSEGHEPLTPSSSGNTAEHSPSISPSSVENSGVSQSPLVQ
The assay is described as follows: Binding affinity towards retinoic acid receptor beta was determined using [3H]ATRA (5 nM) as radioligand.

Assay [2] concerns the target T2, Retinoic acid receptor gamma (Homo sapiens, UniProt P13631).
T2 sequence (P13631 whole entry): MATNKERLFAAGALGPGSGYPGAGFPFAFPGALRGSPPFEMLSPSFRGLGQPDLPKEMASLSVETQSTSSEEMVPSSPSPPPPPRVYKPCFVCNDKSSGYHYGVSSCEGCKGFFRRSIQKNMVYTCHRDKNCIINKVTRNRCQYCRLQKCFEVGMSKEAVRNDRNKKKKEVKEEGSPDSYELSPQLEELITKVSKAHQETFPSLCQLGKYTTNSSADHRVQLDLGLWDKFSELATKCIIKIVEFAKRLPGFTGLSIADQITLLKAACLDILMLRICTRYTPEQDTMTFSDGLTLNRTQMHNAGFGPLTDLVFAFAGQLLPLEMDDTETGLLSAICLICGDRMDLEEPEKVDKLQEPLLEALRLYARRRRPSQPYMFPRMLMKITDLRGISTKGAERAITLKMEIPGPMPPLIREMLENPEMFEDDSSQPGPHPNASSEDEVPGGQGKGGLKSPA
As to the kind of experiment: Binding affinity towards retinoic acid receptor gamma was determined using [3H]ATRA (5 nM) as radioligand.

Assay [3] deals with T3, Retinoic acid receptor alpha (Homo sapiens, UniProt P10276).
T3 sequence (P10276 whole entry): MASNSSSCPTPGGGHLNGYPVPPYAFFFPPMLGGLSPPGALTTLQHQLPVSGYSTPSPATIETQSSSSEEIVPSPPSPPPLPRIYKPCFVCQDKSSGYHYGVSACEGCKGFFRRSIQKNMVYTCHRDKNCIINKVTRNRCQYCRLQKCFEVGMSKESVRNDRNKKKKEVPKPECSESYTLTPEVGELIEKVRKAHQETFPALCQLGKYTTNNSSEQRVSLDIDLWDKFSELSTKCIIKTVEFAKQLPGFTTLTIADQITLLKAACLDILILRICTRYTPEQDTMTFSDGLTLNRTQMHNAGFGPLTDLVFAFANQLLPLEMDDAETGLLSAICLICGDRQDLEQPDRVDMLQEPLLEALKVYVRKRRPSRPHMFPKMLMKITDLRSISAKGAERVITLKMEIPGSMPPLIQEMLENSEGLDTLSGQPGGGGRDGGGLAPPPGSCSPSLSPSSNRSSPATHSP
As to the kind of experiment: Binding affinity towards retinoic acid receptor alpha was determined using [3H]ATRA (5 nM) as radioligand.

Assay [4] addresses T4, Retinoic acid receptor alpha (Homo sapiens) (UniProt P10276).
T4 sequence (whole entry): T3 sequence (P10276 whole entry)
As to the kind of experiment: Efficacy of TTNPB (10 nM) function at retinoic acid receptor alpha, antagonized at highest dose tested (10⁴ nM). Summed up:
(§1)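 In the RAR transactivation assay with 10 nM TTNPB, efficacy is the percent of TTNPB transcriptional activity antagonized at the highest dose tested (10⁴ nM). Each receptor subtype is tested separately.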

Assay [5] has as its target T2, Retinoic acid receptor gamma. The assay is described as follows: Antagonist activity of TTNPB (10 nM) function at retinoic acid receptor gamma. The format is functional. In a few lines:
(§2)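 Transactivation assay run separately at RARα, RARβ and RARγ. Test compound is applied at varying concentrations against 10 nM TTNPB, held constant. Inhibition of TTNPB-driven transcriptional activation is measured, and IC50 is calculated as the half-maximal inhibition concentration.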

Assay [6] deals with T1, Retinoic acid receptor beta. As to the kind of experiment: Antagonist activity of TTNPB (10 nM) function at retinoic acid receptor beta. The format is functional. In a few lines:
as §2

For assay [7], the target named is T5, Retinoic acid receptor beta (Homo sapiens) (UniProt P10826).
T5 sequence (whole entry): T1 sequence (P10826 whole entry)
The assay is described as follows: Efficacy of TTNPB (10 nM) function at retinoic acid receptor beta (10 uM). In a few lines:
as §1

Assay [8] concerns the target T3, Retinoic acid receptor alpha. As to the kind of experiment: Antagonist activity of TTNPB (10 nM) function at retinoic acid receptor alpha. The format is functional. In a few lines:
as §2

The target in assay [9] is T6, Retinoic acid receptor gamma (Homo sapiens) (UniProt P13631).
T6 sequence (whole entry): T2 sequence (P13631 whole entry)
The assay is described as follows: Efficacy of TTNPB (10 nM) function at retinoic acid receptor gamma (10 uM). In a few lines:
as §1

The target in assay [10] is T2, Retinoic acid receptor gamma. As to the kind of experiment: Ability to inhibit TTNPB-induced transactivation at retinoic acid receptor gamma.
The target of assay [11] is T1, Retinoic acid receptor beta. As to the kind of experiment: Ability to inhibit TTNPB-induced transactivation at retinoic acid receptor beta.
Assay [12] deals with T3, Retinoic acid receptor alpha. As to the kind of experiment: Ability to inhibit TTNPB-induced transactivation at retinoic acid receptor alpha.

The values that follow come from ChEMBL document CHEMBL1134232, “Phenylcyclohexene and phenylcyclohexadiene substituted compounds having retinoid antagonist activity” (Bioorg Med Chem Lett, 2001).

The term Kd denotes the free concentration of one partner at which half of the binding sites on the other are occupied at equilibrium, for simple one-to-one binding. Lower therefore signals higher affinity. As usually defined, the IC50 is the concentration at which inhibition is half-maximal. A high value points to weaker potency. The term EC50 denotes the concentration giving half of the maximal effect. Low readings indicate an effect from little substance, high ones a need for much substance.

Consider `CC1(C)C=C(/C=C/C#Cc2ccc(C(=O)O)cc2)C(c2ccc(C(C)(C)C)cc2)=CC1`, for which the results for the Kd in assay [1], in assay [2] and in assay [3] were 87 nM, over 1000 nM and over 1000 nM, respectively.

For `CCc1ccc(C2=C(/C=C/C#Cc3ccc(C(=O)O)cc3)C(C)(C)CCC2)cc1`, the Efficacy came to 97% in assay [4], 96% in assay [7] and 95% in [9]. Further, the IC50 in [5] came out at 3 nM; in assay [6], 40 nM; in [8] it was 220 nM.

Take `CC1(C)CCC(C)(C)c2cc(C/C=C/c3ccc(C(=O)O)cc3)ccc21`: the figures for the Kd in [1], in assay [2] and in assay [3] were 5 nM, 26 nM and 36 nM, respectively. Also, the values for the EC50 in assay [10], in [11] and in [12] were 4 nM, 8 nM and 30 nM, respectively.

For the compound `Cc1ccc(C2=CCC(C)(C)C=C2/C=C/C#Cc2ccc(C(=O)O)cc2)cc1`, the Kd in assay [1] worked out at 53 nM; in assay [2] it was 31 nM; in assay [3] it was 252 nM. Also, the Efficacy in [4] was 96%; in assay [7], 94%; in [9] it was 97%.

As to `Cc1ccc(C2=C(/C=C/C#Cc3ccc(C(=O)O)cc3)C(C)(C)CCC2)cc1`, the results for the Efficacy in [4], in [7] and in assay [9] were 93%, 92% and 96%, respectively. The IC50 worked out at 5 nM in [5], 22 nM in [6] and 210 nM in assay [8].

For `CC1=C(/C=C/C#Cc2ccc(C(=O)O)cc2)C(C)(C)CCC1`, the Kd in assay [1] stood at 20 nM; in assay [2], 190 nM; in assay [3], 135 nM. Also, the EC50 in assay [11] came to 7 nM; in assay [12] it was 435 nM.

As for `CC1(C)CCCC(c2ccc(C(C)(C)C)cc2)=C1/C=C/C#Cc1ccc(C(=O)O)cc1`, the Kd amounted to 25 nM in [1], 331 nM in assay [2] and 875 nM in [3]. Moreover, the values for the Efficacy in [4], in assay [7] and in assay [9] were 94%, 96% and 95%, respectively.

Regarding `Cc1ccc(C2=CCC(C)(C)c3ccc(C#Cc4ccc(C(=O)O)cc4)cc32)cc1`, the Efficacy in [4] was 91%; in [7], 97%; in assay [9], 98%. Further, the results for the IC50 in assay [5], in assay [6] and in assay [8] were 3 nM, 20 nM and 31 nM, respectively. This compound also gave a Kd in assay [3] of 17 nM.
